Results reported in ChEMBL document CHEMBL4699441, “Identification and Preclinical Evaluation of the Bicyclic Pyrimidine γ-Secretase Modulator BMS-932481” (ACS Med Chem Lett, 2019).
Calls of active or inactive are those of the source. The rule behind the calls is not given here.

How the values were obtained:
[1] = AUC (0 to 24 hrs) in Harlan Sprague-Dawley rat incubated for 24 hrs by LC-MS/MS analysis; type: ADME; set-up: time 24 hrs; conditions: in vivo
[2] = biological target: T1, Solute carrier organic anion transporter family member 1B1 (Homo sapiens, UniProt Q9Y6L6); assay: Inhibition of OATP1B1 (unknown origin); type: ADME
T1 sequence (Q9Y6L6 whole entry): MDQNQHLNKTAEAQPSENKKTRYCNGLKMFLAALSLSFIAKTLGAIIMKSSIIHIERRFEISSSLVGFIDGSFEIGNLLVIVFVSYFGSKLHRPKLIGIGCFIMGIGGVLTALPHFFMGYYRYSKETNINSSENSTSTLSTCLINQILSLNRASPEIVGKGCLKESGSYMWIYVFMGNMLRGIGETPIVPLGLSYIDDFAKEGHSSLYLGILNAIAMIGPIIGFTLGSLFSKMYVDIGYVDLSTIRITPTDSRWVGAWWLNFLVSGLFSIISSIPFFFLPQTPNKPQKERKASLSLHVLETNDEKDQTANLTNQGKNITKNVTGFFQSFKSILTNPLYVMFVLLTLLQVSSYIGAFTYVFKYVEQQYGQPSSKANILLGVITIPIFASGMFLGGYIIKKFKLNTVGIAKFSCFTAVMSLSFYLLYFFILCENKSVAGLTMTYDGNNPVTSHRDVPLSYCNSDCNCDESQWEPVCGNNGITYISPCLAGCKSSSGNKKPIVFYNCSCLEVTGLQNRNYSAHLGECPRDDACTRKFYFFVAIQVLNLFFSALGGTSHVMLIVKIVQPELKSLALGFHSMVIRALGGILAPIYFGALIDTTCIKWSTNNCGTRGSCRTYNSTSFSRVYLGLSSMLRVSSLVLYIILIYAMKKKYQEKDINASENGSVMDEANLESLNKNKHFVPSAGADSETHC

H4 = assay: Inhibition of amyloid beta (1 to 40) secretion in human H4 cells overexpressing APP incubated for 24 hrs by MALDI-TOF mass spectrometric analysis; type: functional, cell-based
[3] = biological target: Gamma-secretase (Homo sapiens) (UniProt Q96BI3+Q9NZ42+Q8WW43+P49768+Q92542+P49810); assay: Modulation of gamma-secretase in human H4 cells overexpressing APP incubated assessed as increase in amyloid beta (1 to 37) secretion for 24 hrs by MALDI-TOF mass spectrometric analysis; type: cell-based; conditions: filed as modulator
Outline: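 H4-APPsw cells treated with compound; secreted Aβ species quantified by mass spectrometry; total Aβ1-x checked by ELISA up to 10 μM.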

[4] = biological target: T2, Nuclear receptor subfamily 1 group I member 2 (Homo sapiens, UniProt O75469); assay: Transactivation of PXR (unknown origin) assessed as CYP450 induction; type: ADME
T2 sequence (O75469 whole entry): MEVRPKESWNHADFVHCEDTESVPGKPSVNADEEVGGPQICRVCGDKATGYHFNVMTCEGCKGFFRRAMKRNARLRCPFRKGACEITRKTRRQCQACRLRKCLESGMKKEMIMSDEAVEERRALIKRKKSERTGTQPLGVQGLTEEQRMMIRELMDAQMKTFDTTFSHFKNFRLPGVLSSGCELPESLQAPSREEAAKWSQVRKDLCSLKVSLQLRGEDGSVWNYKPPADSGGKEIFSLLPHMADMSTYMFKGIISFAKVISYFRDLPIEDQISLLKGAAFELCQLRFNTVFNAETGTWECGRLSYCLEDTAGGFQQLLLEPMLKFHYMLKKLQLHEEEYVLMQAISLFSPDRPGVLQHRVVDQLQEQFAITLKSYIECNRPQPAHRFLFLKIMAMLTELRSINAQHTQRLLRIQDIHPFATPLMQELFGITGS

[5] = Inhibition of amyloid beta (1 to 40) secretion in human H4 cells overexpressing APP incubated for overnight by HTRF analysis; type: functional, cell-based
[6] = Inhibition of total amyloid beta secretion in human H4 cells overexpressing APP at 50 uM; type: cell-based
[7] = Metabolic stability in cynomolgus monkey assessed as half life incubated for 24 hrs by LC-MS/MS analysis; type: ADME, Macaca fascicularis
[8] = Metabolic stability in Beagle dog assessed as half life incubated for 24 hrs by LC-MS/MS analysis; type: ADME, Canis lupus familiaris
[9] = Fraction unbound in Sprague-Dawley rat plasma measured after 24 hrs by LC-MS/MS analysis; type: ADME, cell-free
[10] = Fraction unbound in mouse plasma measured after 24 hrs by LC-MS/MS analysis; type: ADME, cell-free
[11] = Fraction unbound in cynomolgus monkey plasma measured after 24 hrs by LC-MS/MS analysis; type: ADME, cell-free, Macaca fascicularis
Cytochrome P450 2D6 = Cytochrome P450 2D6 (Homo sapiens, UniProt P10635); assay: Inhibition of CYP2D6 in human liver microsomes; type: ADME
Cytochrome P450 3A4 [12] = biological target: T3, Cytochrome P450 3A4 (Homo sapiens, UniProt P08684); assay: Inhibition of CYP3A4 in human liver microsomes measured after 30 mins; type: ADME
Cytochrome P450 3A4 [13] = biological target: T3, Cytochrome P450 3A4; assay: Time dependent inhibition of CYP3A4 in human liver microsomes assessed as inactivation constant; type: ADME
[14] = Dissociation constant, pKa of compound; type: physicochemical
[15] = Half life in Sprague-Dawley rat at 2 mg/kg, iv measured up to 24 hrs by LC-MS/MS analysis; type: ADME, organism-based; conditions: in vivo
Outline: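 Sprague-Dawley rats, 2 mg/kg by 5 min iv infusion in 9:1 PEG:EtOH, n=5.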

[16] = Volume of steady state distribution in Beagle dog at 1 mg/kg, iv measured up to 24 hrs by LC-MS/MS analysis; type: ADME, organism-based, Canis lupus familiaris; conditions: in vivo
Outline: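 Male Beagle dog or male cynomolgus monkey; 1 mg/kg as 5 min iv infusion in 9:1 PEG:EtOH; n = 3; volume of distribution at steady state.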

[17] = Oral bioavailability in Beagle dog at 1 mg/kg dosed as nano suspension measured up to 24 hrs by LC-MS/MS analysis; type: ADME, organism-based, Canis lupus familiaris; conditions: in vivo
Outline: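 Oral dosing as a nanosuspension in Sprague–Dawley rat, male Beagle dog and male cynomolgus monkey; dogs pretreated with pentagastrin.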

[18] = Cardiotoxicity in unconscious telemeterized rabbit assessed as increase in QTcv time at 10 mg/kg; type: toxicity, organism-based, Oryctolagus cuniculus; conditions: in vivo
[19] = Hemodynamic activity in unconscious telemeterized rabbit assessed as decrease in heart rate at >= 10 mg/kg; type: ADME, organism-based, Oryctolagus cuniculus; conditions: in vivo
[20] = Hemodynamic activity in conscious telemeterized rat assessed as change in blood pressure at >= 10 mg/kg; type: ADME, organism-based; conditions: in vivo
[21] = Toxicity in rat assessed as change in bilirubin secretion at 10 to 100 mg/kg, po administered for 2 week; type: organism-based; conditions: in vivo, 336 h, dose 10-100 mg/kg, time 2 weeks
[22] = Hepatotoxicity in rat at 100 mg/kg, po administered for 2 week; type: toxicity, organism-based; conditions: in vivo, 336 h, time 2 weeks
Outline: (§1)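 Rats given oral doses of 10, 30 or 100 mg/kg daily for 2 weeks in a repeat-dose toxicity study.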

[23] = Induction of necrosis in rat at 100 mg/kg, po administered for 2 week; type: organism-based; conditions: in vivo, 336 h, time 2 weeks; outline: as §1
[24] = Toxicity in Beagle dog assessed as changes in bilirubin level at 300 mg/kg, po; type: organism-based, Canis lupus familiaris; conditions: in vivo
Outline: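 Dogs given a single acute oral dose of 300 mg/kg; bilirubin and other clinical pathology assessed; Cmax and AUC measured.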

[25] = Toxicity in rat assessed as stress at 100 mg/kg, po administered for 2 week; type: organism-based; conditions: in vivo, 336 h, time 2 weeks
[26] = Toxicity in rat assessed as reduction in food consumption at 100 mg/kg, po administered for 2 week; type: organism-based; conditions: in vivo, 336 h, time 2 weeks

T3 sequence (P08684 whole entry): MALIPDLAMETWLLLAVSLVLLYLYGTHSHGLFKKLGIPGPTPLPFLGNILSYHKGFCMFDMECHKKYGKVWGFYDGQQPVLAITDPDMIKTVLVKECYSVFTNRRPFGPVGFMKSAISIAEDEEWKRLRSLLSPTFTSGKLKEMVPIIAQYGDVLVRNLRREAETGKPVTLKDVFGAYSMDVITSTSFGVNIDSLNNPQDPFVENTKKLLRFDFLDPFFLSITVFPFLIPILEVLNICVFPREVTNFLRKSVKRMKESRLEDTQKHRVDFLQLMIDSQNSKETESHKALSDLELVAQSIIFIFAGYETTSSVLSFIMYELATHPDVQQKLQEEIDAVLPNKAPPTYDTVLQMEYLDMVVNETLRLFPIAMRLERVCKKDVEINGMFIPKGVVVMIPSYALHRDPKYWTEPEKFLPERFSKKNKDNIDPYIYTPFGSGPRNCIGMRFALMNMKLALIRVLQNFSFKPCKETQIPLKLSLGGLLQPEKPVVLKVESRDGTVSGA
Sequence of Cytochrome P450 2D6 (P10635 whole entry): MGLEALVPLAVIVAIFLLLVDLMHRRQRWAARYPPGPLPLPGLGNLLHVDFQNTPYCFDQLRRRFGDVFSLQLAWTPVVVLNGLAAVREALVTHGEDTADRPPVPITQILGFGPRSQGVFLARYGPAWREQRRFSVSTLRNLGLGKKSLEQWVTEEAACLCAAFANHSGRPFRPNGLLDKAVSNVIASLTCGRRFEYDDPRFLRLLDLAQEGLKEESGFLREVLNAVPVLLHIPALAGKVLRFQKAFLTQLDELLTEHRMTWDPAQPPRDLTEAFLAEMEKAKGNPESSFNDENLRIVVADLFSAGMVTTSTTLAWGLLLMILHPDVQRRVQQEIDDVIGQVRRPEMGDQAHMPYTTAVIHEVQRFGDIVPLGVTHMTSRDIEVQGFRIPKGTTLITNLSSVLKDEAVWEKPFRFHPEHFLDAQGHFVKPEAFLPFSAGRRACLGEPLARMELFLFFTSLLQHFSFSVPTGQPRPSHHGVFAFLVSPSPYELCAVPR

In the case of `CNc1nc(Nc2ccc(-n3cnc(C)n3)c(OC)c2)nc2c1CC[C@H]2c1ccc(F)cc1`, the AUC(0-t) at 24 h [1] is reported as 4 µM·h, the IC50 [2] is reported as 66 nM and the inhibition (H4) is reported as “Active”. The inhibition [3] was “Active”, the EC50 [4] was greater than 2700 nM and the IC50 [5] was 25 nM. The inhibition at 50 µM [6] was 30%, the t1/2 [7] was 11 min and the t1/2 [8] was 27 min. For the same molecule, the Fu [9] was 0.7%, the Fu [10] was 0.7% and the Fu [11] was 1.3%. The IC50 (Cytochrome P450 2D6) was 18000 nM, the IC50 (Cytochrome P450 3A4 [12]) was 200 nM and the Kinact (Cytochrome P450 3A4 [13]) was 0.47 min⁻¹. It also gave a pKa [14] of 2, a t1/2 [15] of 162 min and a Vdss [16] of 6.1 L/kg. For the same molecule, the F [17] was 85%, the Time [18] was 10 ms and the Activity [19] was “Non-Toxic”. The Activity [20] was “Non-Toxic”, the Activity [21] was “Non-Toxic” and the Activity [22] was “Non-Toxic”. For the same molecule, the Activity [23] was “Non-Toxic”, the Activity [24] was “Non-Toxic” and the Activity [25] was “Non-Toxic”. For the same molecule, the Activity [26] was “Non-Toxic”.
